Assay results: ChEMBL document CHEMBL4387781, “Optimization of oxadiazole derivatives with a spirocyclic cyclohexane structure as novel GPR119 agonists” (Bioorg Med Chem Lett, 2019)
Calls of active or inactive are those of the source. The rule behind the calls is not given here.

Key:
[1] = molecular target: T1, Glucose-dependent insulinotropic receptor (Homo sapiens) (UniProt Q8TDV5); test: Agonist activity at recombinant human GPR119 expressed in HEK293 cells assessed as increase in intracellular cAMP accumulation measured after 30 mins relative to oleoylethanolamide; format: functional, cell-based
T1 sequence (whole entry): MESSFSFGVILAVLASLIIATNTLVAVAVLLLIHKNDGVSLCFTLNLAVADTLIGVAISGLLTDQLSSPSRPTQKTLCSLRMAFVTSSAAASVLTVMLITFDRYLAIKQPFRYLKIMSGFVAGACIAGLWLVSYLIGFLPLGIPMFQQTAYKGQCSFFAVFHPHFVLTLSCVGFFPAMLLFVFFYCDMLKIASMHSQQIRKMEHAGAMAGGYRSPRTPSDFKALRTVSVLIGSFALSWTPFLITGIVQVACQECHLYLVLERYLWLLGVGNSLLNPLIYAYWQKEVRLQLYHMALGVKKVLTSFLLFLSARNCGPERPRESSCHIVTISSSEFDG

[2] = molecular target: T2, Glucose-dependent insulinotropic receptor (Homo sapiens, UniProt Q8TDV5); test: Agonist activity at recombinant human GPR119 expressed in HEK293 cells assessed as increase in intracellular cAMP accumulation measured after 30 mins; format: functional, cell-based
T2 sequence (Q8TDV5 whole entry): T1 sequence (whole entry)

[3] = Stability in human liver microsomes assessed as parent compound remaining at 5 uM measured after 1 hr; format: ADME, Microsome; conditions: read-out: Stability
Summary of the method: (§1)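 Compound at 5 μM incubated 1 hour with human or rat liver microsomes (0.2 mg/mL); percent of parent remaining reported.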

[4] = Stability in rat liver microsomes assessed as parent compound remaining at 5 uM measured after 1 hr; format: ADME, Microsome; conditions: read-out: Stability; summary of the method: as §1
Rattus norvegicus [5] = test: Hypoglycemic activity in Sprague-Dawley rat assessed as reduction in plasma glucose AUC at 1 mg/kg, po treated for 16 hrs prior to glucose stimulation and measured up to 2 hrs by IPGTT relative to control; format: functional; set-up: scale not given: the % may be the effect or the level left
Summary of the method: (§2)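 Overnight-fasted 7-week-old Sprague-Dawley rats dosed by oral gavage; 16 h later glucose 1 g/kg given intraperitoneally. Tail-vein blood drawn before and at 10, 30, 60 min after loading; glucose followed up to 2 h. Plasma glucose by automatic analyzer, insulin by rat insulin ELISA; glucose AUC calculated.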

Cytochrome P450 2C8 = molecular target: T3, Cytochrome P450 2C8 (Homo sapiens, UniProt P10632); test: Inhibition of CYP2C8 (unknown origin); format: ADME
T3 sequence (P10632 whole entry): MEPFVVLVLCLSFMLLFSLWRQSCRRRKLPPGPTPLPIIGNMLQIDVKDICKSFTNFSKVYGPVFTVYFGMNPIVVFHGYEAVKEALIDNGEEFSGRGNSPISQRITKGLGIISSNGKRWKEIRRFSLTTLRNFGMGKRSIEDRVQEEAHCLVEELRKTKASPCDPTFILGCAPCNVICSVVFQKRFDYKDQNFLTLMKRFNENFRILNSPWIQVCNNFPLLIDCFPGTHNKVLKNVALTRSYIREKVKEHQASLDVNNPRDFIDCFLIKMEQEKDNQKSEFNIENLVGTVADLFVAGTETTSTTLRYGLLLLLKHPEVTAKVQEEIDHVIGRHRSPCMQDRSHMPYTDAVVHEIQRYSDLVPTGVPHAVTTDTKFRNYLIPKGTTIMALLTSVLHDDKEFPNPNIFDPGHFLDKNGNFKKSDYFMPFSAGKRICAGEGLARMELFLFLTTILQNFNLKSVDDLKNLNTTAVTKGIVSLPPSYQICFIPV

Rattus norvegicus [6] = test: Hypoglycemic activity in Sprague-Dawley rat assessed as reduction in plasma glucose AUC at 3 mg/kg, po treated for 16 hrs prior to glucose stimulation and measured up to 2 hrs by IPGTT relative to control; format: functional; set-up: scale not given: the % may be the effect or the level left; summary of the method: as §2
Cytochrome P450 2C19 = Cytochrome P450 2C19 (Homo sapiens, UniProt P33261); test: Inhibition of CYP2C19 (unknown origin); format: ADME
Cytochrome P450 2C9 = Cytochrome P450 2C9 (Homo sapiens, UniProt P11712); test: Inhibition of CYP2C9 (unknown origin); format: ADME
Rattus norvegicus [7] = test: Effect on plasma glucose level in Sprague-Dawley rat at 1 to 3 mg/kg, po measured after 16 hrs; format: ADME, organism-based; conditions: in vivo; summary of the method: as §2
Cytochrome P450 2D6 = Cytochrome P450 2D6 (Homo sapiens, UniProt P10635); test: Inhibition of CYP2D6 (unknown origin); format: ADME
Cytochrome P450 3A4 = Cytochrome P450 3A4 (Homo sapiens, UniProt P08684); test: Inhibition of CYP3A4 (unknown origin); format: ADME
[8] = Volume of distribution at steady state in Sprague-Dawley rat at 1 mg/kg, iv; format: ADME, organism-based; conditions: in vivo, read-out: Vdss
Summary of the method: (§3)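 Sprague-Dawley rats given 1 mg/kg intravenously or 3 mg/kg orally; t1/2β, CL, Vdss and MRT from IV dosing, oral bioavailability from PO dosing.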

Rattus norvegicus [9] = test: Effect on plasma insulin level in Sprague-Dawley rat at 1 to 3 mg/kg, po measured after 16 hrs by ELISA; format: ADME, organism-based; conditions: in vivo; summary of the method: as §2
[10] = MRT in Sprague-Dawley rat at 1 mg/kg, iv; format: ADME, organism-based; conditions: in vivo; summary of the method: as §3
Cytochrome P450 1A2 = molecular target: T4, Cytochrome P450 1A2 (Homo sapiens, UniProt P05177); test: Inhibition of CYP1A2 (unknown origin); format: ADME
T4 sequence (P05177 whole entry): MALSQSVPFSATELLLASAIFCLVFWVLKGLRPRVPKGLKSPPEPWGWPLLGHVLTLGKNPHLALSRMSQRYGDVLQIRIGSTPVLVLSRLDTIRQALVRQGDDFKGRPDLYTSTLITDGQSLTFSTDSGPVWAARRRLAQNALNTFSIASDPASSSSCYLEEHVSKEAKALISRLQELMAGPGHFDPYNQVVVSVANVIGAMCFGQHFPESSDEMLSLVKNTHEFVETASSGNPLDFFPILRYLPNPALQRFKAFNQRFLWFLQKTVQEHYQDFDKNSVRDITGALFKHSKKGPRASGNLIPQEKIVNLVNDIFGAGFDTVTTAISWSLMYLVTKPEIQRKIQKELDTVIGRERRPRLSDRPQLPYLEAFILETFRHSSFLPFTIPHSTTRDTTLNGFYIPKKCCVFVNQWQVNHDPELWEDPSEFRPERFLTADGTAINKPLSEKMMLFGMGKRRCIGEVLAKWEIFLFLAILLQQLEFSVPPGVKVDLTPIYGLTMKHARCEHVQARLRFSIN

[11] = Clearance in Sprague-Dawley rat at 1 mg/kg, iv; format: ADME, organism-based; conditions: in vivo; summary of the method: as §3
[12] = Terminal half life in Sprague-Dawley rat at 1 mg/kg, iv; format: ADME, organism-based; conditions: in vivo, read-out: beta t1/2 (converted); summary of the method: as §3
[13] = Oral bioavailability in Sprague-Dawley rat at 3 mg/kg; format: ADME, organism-based; conditions: in vivo; summary of the method: as §3
Rattus norvegicus [14] = test: Hypoglycemic activity in Sprague-Dawley rat assessed as reduction in plasma insulin level at 1 to 3 mg/kg, po treated for 16 hrs prior to glucose stimulation and measured up to 1 hr by ELISA; format: functional, organism-based; summary of the method: as §2
Rattus norvegicus [15] = test: Hypoglycemic activity in Sprague-Dawley rat assessed as reduction in plasma glucose level at 1 to 3 mg/kg, po treated for 16 hrs prior to glucose stimulation and measured up to 2 hrs by IPGTT; format: functional, organism-based; summary of the method: as §2
[16] = Protein binding in rat plasma; format: ADME, cell-free; conditions: read-out: PPB (converted)
[17] = Protein binding in human plasma; format: ADME, cell-free; conditions: read-out: PPB (converted)

Sequence of Cytochrome P450 2C9 (P11712 whole entry): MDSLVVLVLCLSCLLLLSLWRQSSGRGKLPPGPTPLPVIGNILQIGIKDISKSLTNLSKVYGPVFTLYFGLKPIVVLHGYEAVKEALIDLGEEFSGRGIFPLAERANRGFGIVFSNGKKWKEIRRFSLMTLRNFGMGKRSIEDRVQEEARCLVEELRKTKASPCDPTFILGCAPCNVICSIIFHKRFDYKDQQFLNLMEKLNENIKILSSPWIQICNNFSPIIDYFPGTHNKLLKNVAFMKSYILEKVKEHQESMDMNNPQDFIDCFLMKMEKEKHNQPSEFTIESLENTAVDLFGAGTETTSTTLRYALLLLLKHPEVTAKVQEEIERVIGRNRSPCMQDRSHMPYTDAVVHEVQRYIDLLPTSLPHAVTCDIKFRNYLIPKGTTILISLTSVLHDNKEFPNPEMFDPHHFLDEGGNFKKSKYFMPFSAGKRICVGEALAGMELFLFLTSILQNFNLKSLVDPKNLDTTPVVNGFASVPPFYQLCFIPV
Sequence of Cytochrome P450 2C19 (P33261 whole entry): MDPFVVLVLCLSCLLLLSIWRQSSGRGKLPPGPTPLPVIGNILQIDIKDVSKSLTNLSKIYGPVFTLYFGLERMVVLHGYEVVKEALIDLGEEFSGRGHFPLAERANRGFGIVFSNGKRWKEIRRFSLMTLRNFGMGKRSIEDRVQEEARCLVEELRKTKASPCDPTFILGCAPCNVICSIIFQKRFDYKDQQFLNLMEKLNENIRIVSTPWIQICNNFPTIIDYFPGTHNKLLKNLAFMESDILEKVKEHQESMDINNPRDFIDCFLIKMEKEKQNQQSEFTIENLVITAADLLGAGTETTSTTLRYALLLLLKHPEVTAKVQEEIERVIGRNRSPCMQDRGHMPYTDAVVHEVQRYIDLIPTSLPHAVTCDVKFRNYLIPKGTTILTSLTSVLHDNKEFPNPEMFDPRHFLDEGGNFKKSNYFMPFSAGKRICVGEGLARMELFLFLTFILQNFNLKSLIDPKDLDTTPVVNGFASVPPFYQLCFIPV
Sequence of Cytochrome P450 2D6 (P10635 whole entry): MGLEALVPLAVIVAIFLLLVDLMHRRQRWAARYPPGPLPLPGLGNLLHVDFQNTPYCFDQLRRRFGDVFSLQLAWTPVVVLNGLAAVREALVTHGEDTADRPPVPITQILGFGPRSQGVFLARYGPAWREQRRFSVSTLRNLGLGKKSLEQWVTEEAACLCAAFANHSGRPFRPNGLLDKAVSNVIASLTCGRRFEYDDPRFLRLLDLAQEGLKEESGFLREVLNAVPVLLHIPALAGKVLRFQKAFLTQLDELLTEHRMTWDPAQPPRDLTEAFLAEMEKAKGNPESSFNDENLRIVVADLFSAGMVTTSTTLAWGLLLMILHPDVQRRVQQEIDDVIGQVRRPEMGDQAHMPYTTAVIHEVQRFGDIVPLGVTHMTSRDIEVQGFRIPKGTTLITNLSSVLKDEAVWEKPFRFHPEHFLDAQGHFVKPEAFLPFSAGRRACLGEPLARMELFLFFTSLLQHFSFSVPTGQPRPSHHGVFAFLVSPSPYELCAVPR
Sequence of Cytochrome P450 3A4 (P08684 whole entry): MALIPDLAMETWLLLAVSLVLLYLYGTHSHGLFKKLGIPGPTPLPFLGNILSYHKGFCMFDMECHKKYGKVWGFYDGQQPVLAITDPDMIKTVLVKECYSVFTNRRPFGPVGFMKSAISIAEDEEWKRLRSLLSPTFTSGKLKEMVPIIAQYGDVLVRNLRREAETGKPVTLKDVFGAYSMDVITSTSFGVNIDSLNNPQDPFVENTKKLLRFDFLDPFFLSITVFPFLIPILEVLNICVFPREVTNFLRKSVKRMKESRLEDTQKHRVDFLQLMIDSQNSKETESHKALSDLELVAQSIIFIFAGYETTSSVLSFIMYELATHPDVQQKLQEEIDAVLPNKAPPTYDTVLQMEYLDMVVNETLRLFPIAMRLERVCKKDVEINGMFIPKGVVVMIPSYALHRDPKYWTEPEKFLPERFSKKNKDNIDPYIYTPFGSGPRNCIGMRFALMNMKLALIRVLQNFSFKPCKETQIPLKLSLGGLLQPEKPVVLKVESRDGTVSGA

Compound	%max [1] [%]	EC50 [2] [µM]	remaining at 1 h, 5 µM [3] [%]	remaining at 1 h, 5 µM [4] [%]	further results
C[C@@H](O[C@H]1CC[C@@]2(CC1)CC(F)(F)CCO2)c1nc(-c2cc(F)c(CS(C)(=O)=O)c(F)c2)no1	106	0.027	97	91	
CC(O[C@H]1CC[C@]2(CC1)COC(C)(C)C2)c1nc(-c2ccc(CC(=O)N(C)C)c(F)c2)no1 (mixture of isomers)	131	0.069			
C[C@@H](O[C@H]1CC[C@]2(CC1)COC(C)(C)C2)c1nc(-c2ccc(CS(C)(=O)=O)c(F)c2)no1	106	0.027			
C[C@@H](O[C@H]1CC[C@]2(CC1)COC(C)(C)C2)c1nc(-c2ccc(CS(C)(=O)=O)c(F)c2F)no1	77	0.301			
CC(O[C@H]1CC[C@@]2(CC1)CC(C)(C)CCO2)c1nc(-c2ccc(CS(C)(=O)=O)c(F)c2)no1 (stereo partly specified)	113	0.029	0	53	
CC1(C)C[C@]2(CC[C@H](OCc3nc(-c4ccc(S(C)(=O)=O)c(F)c4)no3)CC2)CO1	103	0.261			
CC(O[C@H]1CC[C@]2(CC1)COC(C)(C)C2)c1nc(-c2ccc(S(C)(=O)=O)c(F)c2)no1 (mixture of isomers)	109				
C[C@H](O[C@H]1CC[C@]2(CC1)COC(C)(C)C2)c1nc(-c2ccc(CS(C)(=O)=O)c(F)c2)no1	106	0.43			
CC(O[C@H]1CC[C@]2(CC1)COC(C)(C)C2)c1nc(-c2ccc(CS(C)(=O)=O)cc2)no1 (mixture of isomers)	120	0.426			
C[C@@H](O[C@H]1CC[C@]2(CC1)COC(C)(C)C2)c1nc(-c2cc(F)c(CS(C)(=O)=O)cc2F)no1	118	0.064			
CC(O[C@H]1CC[C@]2(CCC(C)(C)CO2)CC1)c1nc(-c2ccc(CS(C)(=O)=O)c(F)c2)no1 (stereo partly specified)	109	0.025	0	56	
CC(O[C@H]1CC[C@]2(CCCO2)CC1)c1nc(-c2ccc(CS(C)(=O)=O)c(F)c2)no1 (stereo partly specified)	114	0.72	49	54	
CC(O[C@H]1CC[C@]2(CC1)COC(C)(C)C2)c1nc(-c2ccc(CS(C)(=O)=O)c(F)c2)no1 (mixture of isomers)	130	0.044	62	86	
C[C@@H](O[C@H]1CC[C@]2(CCC(F)(F)CO2)CC1)c1nc(-c2cc(F)c(CS(C)(=O)=O)c(F)c2)no1	112	0.006	98	98	Activity (Rattus norvegicus [5]): 10%; IC50 (Cytochrome P450 2C8): > 50 µM; Activity (Rattus norvegicus [6]): 12%; IC50 (Cytochrome P450 2C19): > 50 µM; IC50 (Cytochrome P450 2C9): > 50 µM; Activity (Rattus norvegicus [7]): Non-Toxic; IC50 (Cytochrome P450 2D6): > 50 µM; IC50 (Cytochrome P450 3A4): > 50 µM; Vd [8]: 3.5 L/kg; Activity (Rattus norvegicus [9]): Non-Toxic; MRT [10]: 6.4 h; IC50 (Cytochrome P450 1A2): > 50 µM; clearance [11]: 8.33 mL/min/kg; half-life [12]: 5.1 h; bioavailability [13]: 43%; Activity (Rattus norvegicus [14]): Active; Activity (Rattus norvegicus [15]): Active
CC(O[C@H]1CC[C@]2(CCCCO2)CC1)c1nc(-c2ccc(CS(C)(=O)=O)c(F)c2)no1 (stereo partly specified)	112	0.086	39	64	
CC(O[C@H]1CC[C@]2(CC1)COC(C)(C)C2)c1nc(-c2ccc(C(=O)N(C)C)c(F)c2)no1 (mixture of isomers)	86	2.46			
CC(O[C@H]1CC[C@@]2(CC1)CC(C)(C)CO2)c1nc(-c2ccc(CS(C)(=O)=O)c(F)c2)no1 (stereo partly specified)	115	0.031	15	55	
C[C@@H](O[C@H]1CC[C@@]2(CC1)CC(F)(F)CO2)c1nc(-c2cc(F)c(CS(C)(=O)=O)c(F)c2)no1	116	0.007	83	85	
C[C@@H](O[C@H]1CC[C@]2(CC1)COC(C)(C)C2)c1nc(-c2cc(F)c(CS(C)(=O)=O)c(F)c2)no1	109	0.005	65	83	fraction unbound [16]: 0.06; fraction unbound [17]: 0.035
